Screens (PubChem)
G6PDH counter: L. mesenteroides G6PDH inhibition counter-screen; inhibition, % at 5 µM; Purified L. mesenteroides G6PDH, diaphorase/resazurin coupled fluorescence, 45 min; hit rate 0.12% among 200,000
Diaph inh CS: counter-screen for diaphorase-based assays: diaphorase inhibitors and chemical oxidizers; diaphorase resazurin-to-resorufin fluorescence, NADH, 16 min; bacterial (C. kluyveri) enzyme, not human; inhibition, % at 20 µM; hit rate 0.69% among 190,000; AID 1217;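 active = primary screen inhibition at 20 µM above a set limit, cut at about 50% in these data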;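 also: plate controls were DMSO with full reaction for no effect and wells lacking NADH for full effect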
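Test system: Clostridium kluyveri diaphorase enzyme / Quantity: diaphorase at 0.14 U/mL in enzyme working solution / Incubation: 16-min room-temperature incubation before reading / Benchmarks: NADH-free wells as positive control, DMSO-only neutral wells / Signal: resorufin fluorescence 544/590 nm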
L major viab: Leishmania major promastigote growth inhibition; inhibition, % at 10 µM; Leishmania major promastigotes, resazurin fluorescence viability; hit rate 9% among 200,000;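 also: promastigotes grown with compound for 44 hours at 28 °C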
Redox H2O2 prof: compounds producing H2O2 with reducing agent – biochemical, NIH compound library profiling, artefact control for MLSCN library redox annotation, primary screen | DTT-dependent redox cycling H2O2, phenol red/HRP absorbance; 100% = 100 µM peroxide control, 0% = buffer | activation, % at 10 µM | hit rate 0.03% among 200,000;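 active = activation of at least 50% relative to the plate's high and low controls in the primary single-dose screen; inactive = activation below 50%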;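 also: compound incubated with DTT at 0.8 mM final as the reducing agent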
PfGluPho inh: PfG6PD (Plasmodium falciparum) enzyme inhibition; PfGluPho enzyme, NADPH resazurin-diaphorase fluorescence; AID 504690; hit rate 0.78% among 350,000; inhibition, % at 20 µM;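 active = inhibition reaching at least a set limit at 20 µM in the primary screen, cut at about 59% in these data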;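 also: 0% = DMSO wells with substrate and 100% = DMSO wells lacking glucose-6-phosphate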
Diaphorase act: diaphorase activation or chemical reduction counter-screen; Diaphorase/resazurin coupled assay, resorufin fluorescence, 16 min; stronger effect = higher value; 1 = vehicle wells, 0 = NADH-free wells; activation factor at 20 µM; hit rate 0.005% among 190,000;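 active = diaphorase activity raised at least twofold by the compound at 20 µM; inactive = activation factor below 2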
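Test system: Clostridium kluyveri diaphorase, purified enzyme; input: enzyme 0.07 U/mL final; buffer or medium: 50 mM HEPES pH 7.4 with 4.542 mM MgCl2, 0.005% Tween 20; also added: 0.114 mM NADH and 0.1 mM resazurin, final amounts; schedule: 16 min enzyme reaction, ambient temperature; technique: fluorescence of resorufin, 544 nm excitation, 590 nm emission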
Active calls of the source: *; · = no result given. The sample as a whole holds a higher share of hits than the screen did. Rule as the data show it, unless noted: active = inhibition above about 50%; inactive = the rest.

SMILES	G6PDH counter	Diaph inh CS	L major viab	Redox H2O2 prof	PfGluPho inh	Diaphorase act
CCn1cc(C(=O)NCCC(=O)NC(C)C)c(=O)c2cc3c(cc21)OCO3	·	·	·	·	7	·
O=C(CSc1nc2ccc(Cl)cc2[nH]1)c1cccs1	·	·	·	·	41	·
Cc1ccc(C2C3CSCC=C3C(C#N)=C(N)C2(C#N)C#N)cc1 (stereo not drawn)	-15	13	61*	-1	2	0.9
CC(C)OC(=O)c1ccc(COC(=O)c2cccc(-c3nnc(-c4ccccc4)o3)c2)cc1	-26	2	-4	1	-26	1
COC(=O)c1ccc(NS(=O)(=O)c2ccc(S(=O)(=O)N3CCOCC3)cc2)cc1	·	·	·	·	-12	·
CCCCn1cnc2c1c(=O)n(CC(=O)c1cc(C)n(C)c1C)c(=O)n2CC(C)C	2	14	96*	2	22	0.9
COc1ccc(CC(=O)Nc2ccc(C(=O)NCC(C)C)cc2)cc1	10	8	54*	0	-5	0.9
COc1ccc2oc(C(=O)N(Cc3ccco3)Cc3cccs3)c(C)c2c1	·	·	·	·	2	·
Cc1ccccc1NC(=O)CNC(=O)c1ccc(C(F)(F)F)cc1	12	4	62*	0	-2	1
CCOc1ccc(-c2nnc3ccc(SC(C)C)nn23)cc1	15	60*	20	0	35	0.4
COc1ccccc1N/C(=N/S(=O)(=O)c1ccc(C)cc1)c1ccc(Cl)cc1	1	22	100*	-7	0	0.8
Clc1cc(Cl)cc(Nc2ncn[nH]2)c1	14	6	-2	1	9	0.9
CCN(c1ccccc1)S(=O)(=O)c1ccc(C(=O)Nc2nnc(-c3ccco3)o2)cc1	10	14	99*	0	-35	0.9
CCc1ccc(C2C(C#N)=C(N)N(N(C)C)C3=C2C(=O)CCC3)cc1 (stereo not drawn)	·	·	·	·	2	·
CCN(CC(=O)NC1CCS(=O)(=O)C1)S(=O)(=O)c1ccc(C)c(C)c1 (stereo not drawn)	9	-15	55*	0	-3	1.1
CCCN(CCC)S(=O)(=O)c1ccc(C(=O)N2CCCc3ccccc32)cc1	-1	12	64*	0	-1	0.9
O=C1CC(C(=O)N(CC2CCCO2)C(C(=O)NC2CCCCC2)c2ccncc2)CS1 (stereo not drawn)	-2	22	-2	0	0	0.8
COc1ccc(Nc2nc(N3CCCC3)nc3ccccc23)c(OC)c1	-39	3	100*	-3	-8	1
CCCNS(=O)(=O)c1ccc(CCC(=O)N2CCN(c3ccc(OC)cc3)CC2)cc1	10	1	2	1	-5	1
Cc1ccsc1CN1CCC(C(=O)NCc2ccccc2Cl)CC1	8	-12	92*	0	-6	1.1
CC(C)SC1=NC(C)(C)C=C(/C=C/c2c(Cl)cccc2Cl)N1	2	20	100*	1	17	0.8
CCN(CC(=O)Nc1ccc(NC(C)=O)cc1)C(=O)/C=C/c1c(C)nn(-c2ccc(F)cc2)c1Cl	·	·	·	·	-8	·
Cc1cc(Cl)c(OCCCN(C)C)c(Br)c1	21	13	79*	0	0	0.9
O=S(=O)(c1cccc2nsnc12)N1CCN(C/C=C/c2ccccc2)CC1	12	5	81*	1	1	1
CN(C)CCCNC(=O)/C(=C/c1ccc(-c2ccc([N+](=O)[O-])cc2)o1)NC(=O)c1ccccc1	·	·	·	·	-7	·
Cc1nnc(NC(=O)C2CSC3(C)CCC(=O)N23)s1 (stereo not drawn)	·	·	·	·	0	·
CCc1cc(OCCN(C)C)ccc1Cl	-2	14	5	0	8	0.9
Cc1nn(-c2ccccc2)c(Cl)c1/C=N/Nc1nc2ccccc2[nH]1	-36	13	36	1	17	0.9
COc1ccc(NC(=O)CN2C(=O)NC(C)(C3CC3)C2=O)c(OC)c1 (stereo not drawn)	·	·	·	·	5	·
